From ChEMBL document CHEMBL5058577, “EUbOPEN Chemogenomics Library 2 (Multiplex)” (2022)

Tested on: U2OS
Experiment: Multiplex assay against U2OS
Assay type: toxicity, cell-based
Conditions: human
Procedure, shortened: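 Phenotypes for tubulin, mitochondrial mass and membrane permeability are expressed as per cents of healthy-nucleus cells. Cells were stained live at seeding with Hoechst33342, BioTracker Green Microtubule Cytoskeleton Dye, MitoTracker Red and Annexin V Alexa Fluor 680, then imaged after compound addition on a CQ1 microscope at 37°C and 5% CO2. Machine-learning gating in CellPathfinder separated Hoechst high-intensity objects from normal cells, divided normal cells by nuclear state (healthy, pyknosed, fragmented) and divided pyknosed cells into mitotic or apoptotic.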

[1] = 12 h, 1 µM, compound concentration 1 uM, replicate 1
[2] = 12 h, 1 µM, compound concentration 1 uM, replicate 2
[3] = 12 h, 10 µM, compound concentration 10 uM, replicate 1
[4] = 12 h, 10 µM, compound concentration 10 uM, replicate 2
[5] = 24 h, 1 µM, compound concentration 1 uM, replicate 1
[6] = 24 h, 1 µM, compound concentration 1 uM, replicate 2
[7] = 24 h, 10 µM, compound concentration 10 uM, replicate 1
[8] = 24 h, 10 µM, compound concentration 10 uM, replicate 2
[9] = 48 h, 1 µM, compound concentration 1 uM, replicate 1
[10] = 48 h, 1 µM, compound concentration 1 uM, replicate 2
[11] = 48 h, 10 µM, compound concentration 10 uM, replicate 1
[12] = 48 h, 10 µM, compound concentration 10 uM, replicate 2

## Cl.Cl.OCCOCCN1CCN(C(c2ccccc2)c2ccc(Cl)cc2)CC1 (stereo unspecified) [HYDROXYZINE HYDROCHLORIDE]
[1]
  Population Apoptotic (%): 60%
  Population Fragmented Nuclei (%): 29%
  Population Healthy Nuclei (%): 61%
  Population Hoechst High Intensity Objects (%): 0%
  Population Membrane Permeable-Phenotype (%): 11%
  Population Mitochondria Different-Phenotype (%): 4%
  Population Mitotic Cells (%): 40%
  Population Normal (%): 99%
  Population Pyknosed Nuclei (%): 9%
  Population Tubulin-Different-Phenotype (%): 7%
  Total Cell Count: 208
[2]
  Population Apoptotic (%): 80%
  Population Fragmented Nuclei (%): 13%
  Population Healthy Nuclei (%): 78%
  Population Hoechst High Intensity Objects (%): 1%
  Population Membrane Permeable-Phenotype (%): 9%
  Population Mitochondria Different-Phenotype (%): 6%
  Population Mitotic Cells (%): 20%
  Population Normal (%): 98%
  Population Pyknosed Nuclei (%): 7%
  Population Tubulin-Different-Phenotype (%): 8%
  Total Cell Count: 139
[3]
  Population Apoptotic (%): 58%
  Population Fragmented Nuclei (%): 20%
  Population Healthy Nuclei (%): 66%
  Population Hoechst High Intensity Objects (%): 1%
  Population Membrane Permeable-Phenotype (%): 9%
  Population Mitochondria Different-Phenotype (%): 10%
  Population Mitotic Cells (%): 41%
  Population Normal (%): 98%
  Population Pyknosed Nuclei (%): 13%
  Population Tubulin-Different-Phenotype (%): 6%
  Total Cell Count: 316
[4]
  Population Apoptotic (%): 88%
  Population Fragmented Nuclei (%): 26%
  Population Hoechst High Intensity Objects (%): 2%
  Population Membrane Permeable-Phenotype (%): 5%
  Population Mitochondria Different-Phenotype (%): 7%
  Population Mitotic Cells (%): 11%
  Population Normal (%): 97%
  Population Pyknosed Nuclei (%): 6%
  Population Tubulin-Different-Phenotype (%): 7%
  Total Cell Count: 141
[5]
  Population Apoptotic (%): 96%
  Population Fragmented Nuclei (%): 25%
  Population Healthy Nuclei (%): 63%
  Population Hoechst High Intensity Objects (%): 1%
  Population Membrane Permeable-Phenotype (%): 8%
  Population Mitochondria Different-Phenotype (%): 4%
  Population Mitotic Cells (%): 4%
  Population Normal (%): 98%
  Population Pyknosed Nuclei (%): 10%
  Population Tubulin-Different-Phenotype (%): 7%
  Total Cell Count: 232
[6]
  Population Apoptotic (%): 77%
  Population Fragmented Nuclei (%): 9%
  Population Healthy Nuclei (%): 77%
  Population Hoechst High Intensity Objects (%): 2%
  Population Membrane Permeable-Phenotype (%): 5%
  Population Mitochondria Different-Phenotype (%): 1%
  Population Mitotic Cells (%): 22%
  Population Normal (%): 97%
  Population Pyknosed Nuclei (%): 12%
  Population Tubulin-Different-Phenotype (%): 1%
  Total Cell Count: 148
[7]
  Population Apoptotic (%): 73%
  Population Fragmented Nuclei (%): 23%
  Population Healthy Nuclei (%): 63%
  Population Hoechst High Intensity Objects (%): 2%
  Population Membrane Permeable-Phenotype (%): 10%
  Population Mitochondria Different-Phenotype (%): 8%
  Population Mitotic Cells (%): 26%
  Population Normal (%): 97%
  Population Pyknosed Nuclei (%): 12%
  Population Tubulin-Different-Phenotype (%): 4%
  Total Cell Count: 359
[8]
  Population Apoptotic (%): 61%
  Population Fragmented Nuclei (%): 31%
  Population Healthy Nuclei (%): 60%
  Population Membrane Permeable-Phenotype (%): 12%
  Population Mitochondria Different-Phenotype (%): 13%
  Population Mitotic Cells (%): 38%
  Population Pyknosed Nuclei (%): 7%
  Population Tubulin-Different-Phenotype (%): 9%
  Total Cell Count: 168
[9]
  Population Apoptotic (%): 89%
  Population Fragmented Nuclei (%): 24%
  Population Healthy Nuclei (%): 62%
  Population Hoechst High Intensity Objects (%): 2%
  Population Membrane Permeable-Phenotype (%): 4%
  Population Mitochondria Different-Phenotype (%): 3%
  Population Mitotic Cells (%): 10%
  Population Normal (%): 97%
  Population Pyknosed Nuclei (%): 13%
  Population Tubulin-Different-Phenotype (%): 4%
  Total Cell Count: 300
[10]
  Population Apoptotic (%): 90%
  Population Fragmented Nuclei (%): 14%
  Population Healthy Nuclei (%): 76%
  Population Membrane Permeable-Phenotype (%): 5%
  Population Pyknosed Nuclei (%): 8%
  Population Tubulin-Different-Phenotype (%): 0%
  Total Cell Count: 230
[11]
  Population Apoptotic (%): 83%
  Population Fragmented Nuclei (%): 17%
  Population Healthy Nuclei (%): 68%
  Population Hoechst High Intensity Objects (%): 2%
  Population Membrane Permeable-Phenotype (%): 8%
  Population Mitochondria Different-Phenotype (%): 6%
  Population Mitotic Cells (%): 16%
  Population Normal (%): 97%
  Population Pyknosed Nuclei (%): 13%
  Population Tubulin-Different-Phenotype (%): 4%
  Total Cell Count: 456
[12]
  Population Fragmented Nuclei (%): 27%
  Population Healthy Nuclei (%): 64%
  Population Hoechst High Intensity Objects (%): 5%
  Population Membrane Permeable-Phenotype (%): 10%
  Population Mitochondria Different-Phenotype (%): 5%
  Population Normal (%): 94%
  Population Pyknosed Nuclei (%): 8%
  Population Tubulin-Different-Phenotype (%): 5%
  Total Cell Count: 231

## CCC(=O)OCC(=O)[C@@]1(OC(=O)CC)[C@@H](C)C[C@H]2[C@@H]3CCC4=CC(=O)C=C[C@]4(C)[C@@]3(Cl)[C@@H](O)C[C@@]21C [BECLOMETHASONE DIPROPIONATE]
[1]
  Population Apoptotic (%): 84%
  Population Fragmented Nuclei (%): 23%
  Population Healthy Nuclei (%): 64%
  Population Hoechst High Intensity Objects (%): 1%
  Population Membrane Permeable-Phenotype (%): 11%
  Population Mitochondria Different-Phenotype (%): 4%
  Population Mitotic Cells (%): 15%
  Population Normal (%): 98%
  Population Pyknosed Nuclei (%): 12%
  Population Tubulin-Different-Phenotype (%): 6%
  Total Cell Count: 160
[2]
  Population Apoptotic (%): 71%
  Population Fragmented Nuclei (%): 18%
  Population Healthy Nuclei (%): 75%
  Population Hoechst High Intensity Objects (%): 0%
  Population Membrane Permeable-Phenotype (%): 13%
  Population Mitochondria Different-Phenotype (%): 8%
  Population Mitotic Cells (%): 28%
  Population Normal (%): 99%
  Population Pyknosed Nuclei (%): 6%
  Population Tubulin-Different-Phenotype (%): 4%
  Total Cell Count: 111
[3]
  Population Apoptotic (%): 65%
  Population Fragmented Nuclei (%): 42%
  Population Healthy Nuclei (%): 40%
  Population Hoechst High Intensity Objects (%): 4%
  Population Membrane Permeable-Phenotype (%): 67%
  Population Mitochondria Different-Phenotype (%): 73%
  Population Mitotic Cells (%): 34%
  Population Normal (%): 95%
  Population Pyknosed Nuclei (%): 17%
  Population Tubulin-Different-Phenotype (%): 80%
  Total Cell Count: 176
[4]
  Population Apoptotic (%): 68%
  Population Fragmented Nuclei (%): 12%
  Population Healthy Nuclei (%): 69%
  Population Membrane Permeable-Phenotype (%): 48%
  Population Mitochondria Different-Phenotype (%): 97%
  Population Mitotic Cells (%): 31%
  Population Pyknosed Nuclei (%): 18%
  Population Tubulin-Different-Phenotype (%): 97%
  Total Cell Count: 109
[5]
  Population Apoptotic (%): 78%
  Population Fragmented Nuclei (%): 21%
  Population Healthy Nuclei (%): 67%
  Population Hoechst High Intensity Objects (%): 2%
  Population Membrane Permeable-Phenotype (%): 2%
  Population Mitochondria Different-Phenotype (%): 4%
  Population Mitotic Cells (%): 21%
  Population Normal (%): 97%
  Population Pyknosed Nuclei (%): 10%
  Population Tubulin-Different-Phenotype (%): 1%
  Total Cell Count: 217
[6]
  Population Apoptotic (%): 87%
  Population Fragmented Nuclei (%): 15%
  Population Healthy Nuclei (%): 71%
  Population Hoechst High Intensity Objects (%): 0%
  Population Membrane Permeable-Phenotype (%): 6%
  Population Mitochondria Different-Phenotype (%): 5%
  Population Mitotic Cells (%): 12%
  Population Normal (%): 99%
  Population Pyknosed Nuclei (%): 13%
  Population Tubulin-Different-Phenotype (%): 3%
  Total Cell Count: 123
[7]
  Population Apoptotic (%): 74%
  Population Fragmented Nuclei (%): 35%
  Population Healthy Nuclei (%): 45%
  Population Hoechst High Intensity Objects (%): 3%
  Population Membrane Permeable-Phenotype (%): 40%
  Population Mitochondria Different-Phenotype (%): 72%
  Population Mitotic Cells (%): 25%
  Population Normal (%): 96%
  Population Pyknosed Nuclei (%): 18%
  Population Tubulin-Different-Phenotype (%): 66%
  Total Cell Count: 174
[8]
  Population Apoptotic (%): 64%
  Population Fragmented Nuclei (%): 12%
  Population Healthy Nuclei (%): 69%
  Population Hoechst High Intensity Objects (%): 9%
  Population Membrane Permeable-Phenotype (%): 43%
  Population Mitochondria Different-Phenotype (%): 86%
  Population Mitotic Cells (%): 35%
  Population Normal (%): 90%
  Population Pyknosed Nuclei (%): 17%
  Population Tubulin-Different-Phenotype (%): 76%
  Total Cell Count: 106
[9]
  Population Apoptotic (%): 91%
  Population Fragmented Nuclei (%): 22%
  Population Healthy Nuclei (%): 68%
  Population Hoechst High Intensity Objects (%): 2%
  Population Membrane Permeable-Phenotype (%): 5%
  Population Mitochondria Different-Phenotype (%): 2%
  Population Mitotic Cells (%): 8%
  Population Normal (%): 97%
  Population Pyknosed Nuclei (%): 9%
  Population Tubulin-Different-Phenotype (%): 2%
  Total Cell Count: 268
[10]
  Population Apoptotic (%): 85%
  Population Fragmented Nuclei (%): 10%
  Population Healthy Nuclei (%): 75%
  Population Membrane Permeable-Phenotype (%): 8%
  Population Mitochondria Different-Phenotype (%): 5%
  Population Mitotic Cells (%): 14%
  Population Pyknosed Nuclei (%): 14%
  Population Tubulin-Different-Phenotype (%): 3%
  Total Cell Count: 152
[11]
  Population Apoptotic (%): 80%
  Population Fragmented Nuclei (%): 36%
  Population Healthy Nuclei (%): 47%
  Population Hoechst High Intensity Objects (%): 4%
  Population Membrane Permeable-Phenotype (%): 20%
  Population Mitochondria Different-Phenotype (%): 26%
  Population Mitotic Cells (%): 20%
  Population Normal (%): 95%
  Population Pyknosed Nuclei (%): 15%
  Population Tubulin-Different-Phenotype (%): 14%
  Total Cell Count: 199
[12]
  Population Apoptotic (%): 70%
  Population Fragmented Nuclei (%): 21%
  Population Healthy Nuclei (%): 65%
  Population Hoechst High Intensity Objects (%): 6%
  Population Membrane Permeable-Phenotype (%): 16%
  Population Mitochondria Different-Phenotype (%): 36%
  Population Mitotic Cells (%): 29%
  Population Normal (%): 93%
  Population Pyknosed Nuclei (%): 13%
  Population Tubulin-Different-Phenotype (%): 10%
  Total Cell Count: 131
